This note sets out measurements from ChEMBL document CHEMBL1138489, “Chalcones: a valid scaffold for monoamine oxidases inhibitors” (J Med Chem, 2009).

The IC50 is the concentration needed to halve the response being measured.

Data set [1] deals with T1, Amine oxidase [flavin-containing] A (Homo sapiens, UniProt P21397).
T1 sequence (P21397 whole entry): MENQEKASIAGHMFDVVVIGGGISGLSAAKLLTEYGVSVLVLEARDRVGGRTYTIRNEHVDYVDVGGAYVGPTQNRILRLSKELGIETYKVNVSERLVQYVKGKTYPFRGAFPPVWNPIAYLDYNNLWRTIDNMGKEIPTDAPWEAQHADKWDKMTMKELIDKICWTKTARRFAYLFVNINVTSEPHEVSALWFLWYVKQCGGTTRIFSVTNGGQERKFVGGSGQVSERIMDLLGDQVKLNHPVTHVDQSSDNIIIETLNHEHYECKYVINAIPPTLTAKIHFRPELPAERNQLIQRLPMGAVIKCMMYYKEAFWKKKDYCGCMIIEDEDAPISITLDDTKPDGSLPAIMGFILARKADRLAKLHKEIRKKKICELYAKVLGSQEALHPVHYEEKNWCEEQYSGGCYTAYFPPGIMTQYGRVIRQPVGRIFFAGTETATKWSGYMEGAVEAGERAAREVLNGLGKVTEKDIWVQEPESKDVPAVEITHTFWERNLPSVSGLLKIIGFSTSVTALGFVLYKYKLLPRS
In words: Inhibition of human recombinant MAO-A assessed as hydrogen peroxide production at 20 uM. The method, boiled down: (§1)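 Recombinant hMAO-A or hMAO-B microsomes came from baculovirus-infected BTI-TN-5B1-4 insect cells. Enzyme was set to 165 pmol p-tyramine/min (A 1.1 µg, B 7.5 µg protein). It was preincubated with compound in 0.05 M sodium phosphate, pH 7.4, for 15 min at 37 °C. Final 200 µM Amplex Red, 1 U/mL HRP and 1 mM p-tyramine started the reaction. H2O2 was read as resorufin fluorescence (ex 545/em 590 nm) over 15 min at 37 °C against vehicle controls.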

In data set [2] the target is T2, Amine oxidase [flavin-containing] B (Homo sapiens, UniProt P27338).
T2 sequence (P27338 whole entry): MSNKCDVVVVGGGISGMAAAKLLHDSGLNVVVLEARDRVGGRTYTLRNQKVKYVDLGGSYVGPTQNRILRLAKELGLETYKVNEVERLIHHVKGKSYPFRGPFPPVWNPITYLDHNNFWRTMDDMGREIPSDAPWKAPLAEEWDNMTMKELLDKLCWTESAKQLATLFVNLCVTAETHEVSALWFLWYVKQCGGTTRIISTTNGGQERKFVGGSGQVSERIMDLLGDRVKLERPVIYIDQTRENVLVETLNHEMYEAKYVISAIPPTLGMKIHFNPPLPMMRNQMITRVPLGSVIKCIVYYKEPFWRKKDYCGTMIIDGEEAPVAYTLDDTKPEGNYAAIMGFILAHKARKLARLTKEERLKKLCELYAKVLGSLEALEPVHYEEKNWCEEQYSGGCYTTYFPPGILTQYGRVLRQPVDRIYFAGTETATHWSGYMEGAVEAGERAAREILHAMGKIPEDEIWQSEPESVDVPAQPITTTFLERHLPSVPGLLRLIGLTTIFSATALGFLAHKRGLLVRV

Another data set is filed under the species Homo sapiens. In words: Selectivity index, ratio of inhibition of human recombinant MAO-A at 20 uM or 50 uM to IC50 for human recombinant MAO-B.
Data set [3] has as its target T1, Amine oxidase [flavin-containing] A. In words: Inhibition of human recombinant MAO-A assessed as hydrogen peroxide production at 1 mM.
The target of data set [4] is T2, Amine oxidase [flavin-containing] B. Description: Inhibition of human MAO-B at 5 uM before washing.
For data set [5] the target is unchanged. Description: Inhibition of human MAO-B at 5 uM after repeated washing.
Data set [6] concerns the target T1, Amine oxidase [flavin-containing] A. Description: Inhibition of human recombinant MAO-A assessed as hydrogen peroxide production.
The target is the same in data set [7]. In words: Inhibition of human recombinant MAO-A assessed as hydrogen peroxide production at 50 uM. In a few lines:
as §1

Data set [8] addresses T2, Amine oxidase [flavin-containing] B. In words: Inhibition of human recombinant MAO-B assessed as hydrogen peroxide production at 1 mM. In a few lines: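 Microsomal recombinant hMAO-B (baculovirus-infected BTI-TN-5B1-4 insect cells; 7.5 µg protein) preincubated with drug in 0.05 M sodium phosphate, pH 7.4, 15 min, 37 °C. Started with (final) 200 µM Amplex Red, 1 U/mL horseradish peroxidase, 1 mM p-tyramine. H2O2 read as resorufin fluorescence (ex 545/em 590 nm) over 15 min at 37 °C. Vehicle controls; five experiments.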

For data set [9] the target is unchanged. Description: Inhibition of human MAO-B at 20 uM before washing.
Data set [10] shares this target. In words: Inhibition of human MAO-B at 20 uM after repeated washing.
Data set [11] shares this target. In words: Inhibition of human recombinant MAO-B assessed as hydrogen peroxide production at 20 uM.

Take `COc1ccc(C(=O)/C=C/c2ccc(OCc3ccccc3)cc2)cc1`: the IC50 entry is “Not Active” in [1] and 450 nM in data set [2]. The Ratio IC50 in the data set listed under Homo sapiens was greater than 44.
On the same counts, the results for `CC(C)=CCOc1ccc(C(=O)/C=C/c2ccc(Cl)cc2)c(O)c1` are “Not Active”, 1250 nM and greater than 16.
On the same counts, the results for `COc1ccc(C(=O)/C=C/c2ccc(Cl)cc2)cc1` are “Not Active”, 54 nM and greater than 370.
As for `O=C(/C=C/c1ccc(Cl)cc1)c1ccc(F)cc1O`, half-maximal inhibition in [2] (IC50) required 71 nM. For the same compound, in the data set filed under Homo sapiens, the Ratio IC50 was greater than 704.
As for `O=C(/C=C/c1ccc(Cl)cc1)c1ccc(O)cc1O`, the figures for the IC50 result in data set [3], in data set [2] and in data set [6] were “Not Active”, 5.1 nM and 4950 nM, respectively. Also, in the data set listed under Homo sapiens, the Ratio IC50 amounted to 971. For the same compound, the “inhibition (INH)” value in data set [4] came to 55.12%; in [5], 61.38%.
As to `O=C(/C=C/c1ccc(Cl)cc1)c1ccc(OCc2ccccc2)cc1`, in [1], the IC50 entry is reported as “Not Active”.
On to `O=C(/C=C/c1ccc(Cl)cc1)c1ccc(O)cc1`, for which the figures for the IC50 in data set [2] and in [7] were 31 nM and “Not Active”, respectively. Besides, in the data set filed under Homo sapiens, the Ratio IC50 was greater than 1610.
As for `C#CCN(C)[C@H](C)Cc1ccccc1` [SELEGILINE], the IC50 entry in [3] is “Not Active”.
With `O=C(NCCN1CCOCC1)c1ccc(Cl)cc1` [MOCLOBEMIDE], the IC50 entry in data set [8] is listed as “Not Active”.
As to `C#CCN(C)CCCOc1ccc(Cl)cc1Cl` [CLORGILINE], the IC50 result in data set [3] is given as “Not Active”.
On to `O=C(/C=C/c1ccccc1)c1ccccc1` [CHALCONE], for which the IC50 result is “Not Active” in data set [1] and 1410 nM in data set [2]. Further, in the data set filed under Homo sapiens, the Ratio IC50 is greater than 14.
Take `O=C(/C=C/c1ccc(Cl)cc1)c1ccccc1O`: the results for the IC50 in data set [2] and in data set [7] were 160 nM and “Not Active”, respectively. Moreover, the Ratio IC50 in the data set listed under Homo sapiens was greater than 312.
`CS(=O)(=O)c1ccc(C(=O)/C=C/c2ccc(Cl)cc2)cc1`: the IC50 result in data set [1] was “Not Active”; in data set [2] it was 470 nM. Moreover, the Ratio IC50 in the data set filed under Homo sapiens is greater than 43.
Take `COc1ccc(C(=O)/C=C/c2ccc(Cl)cc2)c(O)c1`: the figures for the “inhibition (INH)” value in [4] and in data set [5] were 59.13% and 60.26%, respectively.
On to `CC(C)=CCOc1ccc(C(=O)/C=C/c2ccccc2)c(O)c1` [CORDOIN], for which the “inhibition (INH)” value in [9] is given as 54.32%; in [10] it was 58.51%. Besides, the IC50 result in [1] is “Not Active”; in data set [2], 18800 nM. Besides, the Ratio IC50 in the data set filed under Homo sapiens is greater than 1.1.
On to `CC(C)=CCOc1ccc(C(=O)/C=C/c2ccc(C)cc2)c(O)c1`, for which the IC50 result in data set [1] was “Not Active”; in data set [2], 1030 nM. In addition, in the data set filed under Homo sapiens, the Ratio IC50 was greater than 19.
With `CC(C)=CCOc1ccc(C(=O)/C=C/c2ccc(OCc3ccccc3)cc2)c(O)c1`, the IC50 entry in [1] and in data set [11] was “Not Active” in each case.
As for `COc1ccc(/C=C/C(=O)c2ccc(OCC=C(C)C)cc2O)cc1`, the half-inhibitory concentration (IC50) result in data set [1] and in data set [11] was “Not Active” throughout.
With `O=C(/C=C/c1ccc(OCc2ccccc2)cc1)c1ccc(F)cc1`, the IC50 result in data set [1] is “Not Active”; in data set [2] it was 500 nM. In addition, the Ratio IC50 in the data set listed under Homo sapiens is greater than 40.
